Measured values reported in ChEMBL document CHEMBL3352265, “Potentially bioactive organotin(IV) compounds: synthesis, characterization, in vitro bioactivities and interaction with SS-DNA” (Eur J Med Chem, 2014).
Active and inactive are the calls of the source. The rule behind the calls is not given here.

Experiments:
[1] = tested on: Klebsiella aerogenes; experiment: Antibacterial activity against Enterobacter aerogenes ATCC 13048 at 40 mg/mL after 24 hrs by disc diffusion method; assay type: functional
Summary of the method: (§1)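 Disc diffusion. Strains grown in nutrient broth at 37 °C for 24 h. 1% culture (about 10^6 CFU/mL) mixed into nutrient agar at 45 °C and poured. 4 mm paper discs received compound at 40 mg/mL stock in DMSO; final concentrations tested were […]. DMSO served as negative control, roxithromycin and cefixime as positive controls. Triplicate plates incubated at 37 °C for 24 h. Complete-inhibition zone diameter (mm) recorded as the mean of 3.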

[2] = tested on: Aspergillus flavus; experiment: Antifungal activity against Aspergillus flavus FCBP 0064 after 7 days by disc diffusion method; assay type: functional, organism-based
Summary of the method: (§2)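 Disc diffusion on SDA. Fungi cultured at 28 °C for 24 h. 4 mm discs received compound at 40 mg/mL stock in DMSO. DMSO served as negative control, terbinafine as positive control. Plates incubated at 28 °C for 7 days. Growth diameter (mm) measured and inhibition calculated against the negative control. MIC taken as the lowest concentration with no growth.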

[3] = tested on: Aspergillus niger; experiment: Antifungal activity against Aspergillus niger FCBP 0198 after 7 days by disc diffusion method; assay type: functional, organism-based; summary of the method: as §2
[4] = tested on: Aspergillus flavus; experiment: Antifungal activity against Aspergillus flavus FCBP 0064 at 40 mg/mL after 7 days by disc diffusion method; assay type: functional; summary of the method: as §2
[5] = tested on: Escherichia coli; experiment: Antibacterial activity against Escherichia coli ATCC 15224 at 40 mg/mL after 24 hrs by disc diffusion method; assay type: functional; summary of the method: as §1
[6] = tested on: Escherichia coli; experiment: Induction of Escherichia coli pBR322 DNA damage assessed as open circular form at 1 ug/ml after 60 mins by gel electrophoresis
[7] = tested on: Staphylococcus aureus; experiment: Antibacterial activity against Staphylococcus aureus ATCC 6538 at 40 mg/mL after 24 hrs by disc diffusion method; assay type: functional; summary of the method: as §1
[8] = tested on: Agrobacterium tumefaciens; experiment: Antitumor activity against Agrobacterium tumefaciens -induced tumor at 10 ug/ml after 21 days by potato disc bioassay technique; assay type: functional
Summary of the method: (§3)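 Potato disc assay with 48 h culture of A. tumefaciens At-10. Inoculum contained compound at […]. Red-skinned potatoes sterilized in 0.1% HgCl2; 8 mm × 4 mm discs placed ten per 1.5% agar plate, […] each. Incubated at 28 °C in the dark for 21 days, in triplicate. Discs stained with Lugol's and tumors counted. Percent inhibition calculated against the negative control.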

[9] = tested on: Escherichia coli; experiment: Antibacterial activity against Escherichia coli ATCC 15224 after 18 hrs by microdilution method; assay type: functional
Summary of the method: (§4)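 Broth microdilution. Twofold dilutions in culture broth at […]. Each well inoculated with bacterial suspension (10^8 CFU/mL, about 10^5 CFU/well). Sterility control and growth control (broth plus DMSO) included. Incubated at 36 °C for 18 h, in triplicate. MIC taken as the lowest concentration inhibiting growth, given in micrograms per mL.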

[10] = tested on: Agrobacterium tumefaciens; experiment: Antitumor activity against Agrobacterium tumefaciens -induced tumor at 1000 ug/ml after 21 days by potato disc bioassay technique; assay type: functional; summary of the method: as §3
[11] = tested on: Agrobacterium tumefaciens; experiment: Antitumor activity against Agrobacterium tumefaciens -induced tumor at 100 ug/ml after 21 days by potato disc bioassay technique; assay type: functional; summary of the method: as §3
[12] = tested on: Bordetella bronchiseptica; experiment: Antibacterial activity against Bordetella bronchiseptica ATCC 4617 after 18 hrs by microdilution method; assay type: functional; summary of the method: as §4
[13] = tested on: Mucor; experiment: Antifungal activity against Mucor FCBP 0400 at 40 mg/mL after 7 days by disc diffusion method; assay type: functional; summary of the method: as §2
[14] = tested on: Aspergillus fumigatus; experiment: Antifungal activity against Aspergillus fumigatus FCBP 66 after 7 days by disc diffusion method; assay type: functional, organism-based; summary of the method: as §2
[15] = tested on: Escherichia coli; experiment: Induction of Escherichia coli pBR322 DNA damage assessed as open circular form at 10 ug/ml after 60 mins by gel electrophoresis
[16] = tested on: Artemia salina; experiment: Cytotoxicity in brine shrimp assessed as mortality after 24 hrs; assay type: functional
[17] = tested on: Escherichia coli; experiment: Induction of Escherichia coli pBR322 DNA damage assessed as open circular form at 1000 ug/ml after 60 mins by gel electrophoresis
[18] = tested on: Mucor; experiment: Antifungal activity against Mucor FCBP 0400 at 40 mg/mL by disc diffusion method; assay type: functional, organism-based; summary of the method: as §2
[19] = tested on: Salmonella typhimurium; experiment: Antibacterial activity against Salmonella typhimurium ATCC 14028 at 40 mg/mL after 24 hrs by disc diffusion method; assay type: functional; conditions: Salmonella enterica subsp. enterica serovar Typhimurium; summary of the method: as §1
[20] = tested on: Bacillus spizizenii; experiment: Antibacterial activity against Bacillus subtilis ATCC 6633 at 40 mg/mL after 24 hrs by disc diffusion method; assay type: functional; summary of the method: as §1
[21] = tested on: Bordetella bronchiseptica; experiment: Antibacterial activity against Bordetella bronchiseptica ATCC 4617 at 40 mg/mL after 24 hrs by disc diffusion method; assay type: functional; summary of the method: as §1
[22] = tested on: Bacillus spizizenii; experiment: Antibacterial activity against Bacillus subtilis ATCC 6633 after 18 hrs by microdilution method; assay type: functional; summary of the method: as §4
[23] = tested on: Escherichia coli; experiment: Induction of Escherichia coli pBR322 DNA damage assessed as open circular form at 100 ug/ml after 60 mins by gel electrophoresis
[24] = tested on: Staphylococcus aureus; experiment: Antibacterial activity against Staphylococcus aureus ATCC 6538 after 18 hrs by microdilution method; assay type: functional; summary of the method: as §4
[25] = tested on: Klebsiella aerogenes; experiment: Antibacterial activity against Enterobacter aerogenes ATCC 13048 after 18 hrs by microdilution method; assay type: functional, organism-based; summary of the method: as §4
[26] = tested on: Salmonella typhimurium; experiment: Antibacterial activity against Salmonella typhimurium ATCC 14028 after 18 hrs by microdilution method; assay type: functional; conditions: Salmonella enterica subsp. enterica serovar Typhimurium; summary of the method: as §4
[27] = tested on: Aspergillus niger; experiment: Antifungal activity against Aspergillus niger FCBP 0198 at 40 mg/mL after 7 days by disc diffusion method; assay type: functional; summary of the method: as §2
[28] = tested on: Aspergillus fumigatus; experiment: Antifungal activity against Aspergillus fumigatus FCBP 66 at 40 mg/mL after 7 days by disc diffusion method; assay type: functional; summary of the method: as §2

Substance | inhibition zone (IZ) [1] [mm] | MIC [2] [µg/mL] | MIC [3] [µg/mL] | inhibition zone (IZ) [4] [mm] | inhibition zone (IZ) [5] [mm] | Activity [6] | inhibition zone (IZ) [7] [mm] | Activity [8] [%] | Activity [10] [%] | Activity [11] [%] | inhibition zone (IZ) [13] [mm] | MIC [14] [µg/mL] | Activity [15] | LD50 [16] [µg/mL] | Activity [17] | MIC [18] [µg/mL] | inhibition zone (IZ) [19] [mm] | inhibition zone (IZ) [20] [mm] | inhibition zone (IZ) [21] [mm] | Activity [23] | other results
N-[(2-methoxyphenyl)]-4-oxo-4-[(triethylstannyl)oxy]butanamide | 22 | 0.78 | 0.78 | 46 | 34 | Active | 28 | 48.3 | 84.1 | 70.3 | 34 | 0.78 | Active | 0.881 | Active | 0.78 | 26 | 36 | 38 | Active | MIC [9]: 6.25 µg/mL; MIC [12]: 6.25 µg/mL; MIC [22]: 6.25 µg/mL; MIC [24]: 50 µg/mL; MIC [25]: 6.25 µg/mL; MIC [26]: 6.25 µg/mL; inhibition zone (IZ) [27]: 48 mm
N-[(2-methoxyphenyl)]-4-oxo-4-[(tribenzylstannyl)oxy]butanamide | 13 | 200 | 150 | 12 | 16 | Active | 17 | 20.3 | 76.1 | 62 | 12 | 150 | Active | 0.793 | Active | 200 | 15 | 13 | 13 | Active | MIC [9]: 50 µg/mL; MIC [12]: 100 µg/mL; inhibition zone (IZ) [28]: 15 mm; MIC [22]: 200 µg/mL; MIC [24]: 100 µg/mL; MIC [25]: 150 µg/mL; MIC [26]: 200 µg/mL; inhibition zone (IZ) [27]: 15 mm
N-[(2-methoxyphenyl)]-4-oxo-4-[(triphenylstannyl)oxy]butanamide | 11 | 6.25 | 3.12 | 26 | 0 | Active | 0 | 32.2 | 77.5 | 54.9 | 23 | 6.25 | Active | 0.793 | Active | 6.25 | 0 | 0 | 32 | Active | MIC [12]: 12.5 µg/mL; inhibition zone (IZ) [28]: 28 mm; MIC [25]: 25 µg/mL; inhibition zone (IZ) [27]: 40 mm
N-[(2-methoxyphenyl)]-4-oxo-4-[(tributylstannyl)oxy]butanamide | 18 | 3.12 | 1.56 | 32 | 0 | inactive | 12 | 52.3 | 87.8 | 72.4 | 20 | 3.12 | inactive | 0.433 | inactive | 3.12 | 0 | 19 | 12 | inactive | MIC [9]: 150 µg/mL; MIC [12]: 100 µg/mL; inhibition zone (IZ) [28]: 32 mm; MIC [22]: 50 µg/mL; MIC [24]: 150 µg/mL; MIC [25]: 100 µg/mL; MIC [26]: 100 µg/mL; inhibition zone (IZ) [27]: 40 mm
Diphenylstannanediyl bis(4-(2-methoxyphenylamino)-4-oxobutanoate | 15 | 6.25 | 1.56 | 26 | 14 | Active | 16 | 43.9 | 85.3 | 62.2 | 22 | 6.25 | Active | 0.403 | Active | 6.25 | 0 | 17 | 11 | Active | MIC [9]: 25 µg/mL; MIC [12]: 200 µg/mL; inhibition zone (IZ) [28]: 32 mm; MIC [22]: 100 µg/mL; MIC [24]: 100 µg/mL; MIC [25]: 150 µg/mL; inhibition zone (IZ) [27]: 30 mm
N-[(2-methoxyphenyl)]-4-oxo-4-[(tricyclohexylstannyl)oxy]butanamide | 0 | 150 | 200 | 18 | 9 | inactive | 0 | 36.5 | 80.9 | 57.4 | 18 | 150 | inactive | 0.493 | inactive | 150 | 8 | 0 | 0 | inactive | MIC [9]: 200 µg/mL; inhibition zone (IZ) [28]: 16 mm; MIC [26]: 200 µg/mL; inhibition zone (IZ) [27]: 0 mm
